Assay outcomes from PubChem.
Rows were chosen to be rich in hits. Some 1.9% of all compounds tested hit in one or more screens of this group.
FAS TE block – FAS thioesterase (human) inhibition | 0.67% of 360,000 active | inhibition, % at 15 µM | recombinant FAS-TE, OMFH fluorogenic substrate, fluorescence endpoint | AID 602261;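 active means compounds whose normalised, plate-corrected inhibition of enzyme fluorescence in the single-dose primary screen is 50% or more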
ADAM17 inh – ADAM17 inhibition, QFRET primary screen; AID 720648; recombinant ADAM17, EDANS/DABCYL FRET peptide cleavage; inhibition, % at 6.95 µM; 0.83% of 370,000 active; P78536;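 active means inhibition above the mean of compounds lying between control limits plus 3 SD, set per campaign, cut at about 8.5% in these data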
Target sequence (P78536 215-824 limits assumed): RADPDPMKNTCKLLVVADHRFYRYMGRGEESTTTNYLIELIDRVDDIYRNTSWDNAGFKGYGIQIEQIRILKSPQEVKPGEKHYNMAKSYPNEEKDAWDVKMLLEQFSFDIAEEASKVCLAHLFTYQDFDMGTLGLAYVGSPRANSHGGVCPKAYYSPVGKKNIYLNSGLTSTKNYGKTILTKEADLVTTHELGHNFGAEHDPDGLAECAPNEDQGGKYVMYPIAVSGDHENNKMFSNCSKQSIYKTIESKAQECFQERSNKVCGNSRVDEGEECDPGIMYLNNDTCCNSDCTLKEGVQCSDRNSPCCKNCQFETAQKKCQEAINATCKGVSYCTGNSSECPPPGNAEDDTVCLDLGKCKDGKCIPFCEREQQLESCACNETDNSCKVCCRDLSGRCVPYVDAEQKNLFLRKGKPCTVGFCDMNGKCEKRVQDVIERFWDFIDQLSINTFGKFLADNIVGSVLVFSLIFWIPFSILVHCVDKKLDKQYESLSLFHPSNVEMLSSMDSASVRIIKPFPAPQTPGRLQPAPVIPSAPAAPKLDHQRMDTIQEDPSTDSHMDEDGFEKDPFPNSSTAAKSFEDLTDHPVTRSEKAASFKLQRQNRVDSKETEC
ADAM10 inh – inhibitors of human ADAM10 | O14672 | recombinant ADAM10, EDANS/DABCYL FRET peptide cleavage, 3 h | inhibition, % at 7 µM | 0.62% of 370,000 active | AID 720582;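 active means inhibition above a per-campaign cutoff equal to the mean of compounds falling between control-based bounds plus 3 SD, cut at about 20% in these data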
SENP1 inh – SENP1 (human) catalytic domain inhibition; 0.21% of 360,000 active; recombinant SENP1 catalytic domain, CyPet-SUMO1-YPet FRET cleavage; inhibition, % at 10 µM; Q9P0U3;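 active means inhibition at least 30% at 10 µM, raw YFP signal under a set limit, fluorescence ratio 0.5 to 1.5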
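Compound: 10 µM single point, 0.5% DMSO; Test system: hSENP1 catalytic domain, recombinant; Timing: 50 min reaction at room temperature; Technique: FRET, CFP and YFP emission; Control set: no-enzyme wells low, DMSO-plus-enzyme wells high control.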
ADAM10 confirm – human ADAM10 inhibition, confirmation. shares compounds with ADAM10 inh. ADAM10 QFRET peptide cleavage, EDANS fluorescence. inhibition, % at 6.95 µM. 1% of 2,100 active. AID 743208;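 active means inhibition above about 20% chosen separately for each screening run, limit read from the data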
ADAM17 ctr – inhibits human ADAM17 in ADAM10 exosite counter-screen; AID 743214; ADAM17 QFRET peptide cleavage, EDANS fluorescence; 0.5% of 2,100 active; shares compounds with ADAM10 inh; inhibition, % at 6.95 µM;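 active means mean triplicate inhibition above the solvent-only control wells' mean plus 3 SD, cut at about 12% in these data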
ADAM10 counter – counter-screen for ADAM17 exosite inhibitors: inhibitors of human ADAM10. shares compounds with ADAM17 inh. recombinant ADAM10, EDANS/DABCYL FRET peptide cleavage, 3 h. inhibition, % at 6.95 µM. 47% of 2,900 active. AID 743256;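 active means mean inhibition over the triplicate runs exceeds the activity threshold set in the earlier primary screen, cut at about 20% in these data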
ADAM17 confirm – human ADAM17 inhibition, confirmation. shares compounds with ADAM17 inh. recombinant ADAM17, EDANS/DABCYL QFRET peptide cleavage. inhibition, % at 6.95 µM. 65% of 2,900 active. AID 743257;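 active means mean inhibition across replicates above the hit cutoff set in the primary screen, cut at about 8.5% in these data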
Large screens that a line does not name were inactive (follow-up assays come after a bar, where shown).

COc1cccc(N(C)C(=O)[C@@H](C2CC2)[C@@H](O)c2ccc(Cl)cc2)c1	none (no result: FAS TE block, SENP1 inh)
O=C(CSc1nnc(COc2ccccc2)n1-c1ccc(Cl)cc1)Nc1ccc2c(c1)OCCO2	none (no result: FAS TE block, SENP1 inh)
Cc1ccc(S(=O)(=O)N2CCCC2C(c2ccccc2O)c2cn(C)c3ccccc23)cc1 (configuration not stated)	none (no result: FAS TE block, SENP1 inh)
CCCCCCCCN1C(=O)[C@@H](CC(=O)N2CCCC2)C[C@@]2(C(=O)OC)C1=C[C@H](C(C)(C)C)O[C@@H]2C	none (no result: FAS TE block, SENP1 inh)
O=S1(=O)CC2c3ccccc3CN2CN1Cc1ccc(F)cc1 (configuration not stated)	none (no result: FAS TE block, SENP1 inh)
C=CCN1C(=O)[C@@H](CC(=O)NCCCN2CCCC2=O)[C@]2(C(=O)OC)CCCCC=C12	none (no result: FAS TE block, SENP1 inh)
CC(=O)c1cccc(NC(=O)C2Cc3c(-c4cccc(C(C)=O)c4)ccnc3O2)c1 (configuration not stated)	none
C=CCC[C@H](Cc1ccc(F)cc1)C(=O)OC[C@@H](Cc1c[nH]c2ccccc12)NC(=O)[C@@H](CC=C)CC(=O)NCCO	ADAM17 inh 17, ADAM10 inh 27 | ADAM10 confirm inactive | ADAM17 ctr inactive | ADAM10 counter 35 | ADAM17 confirm 17
COc1ccccc1S(=O)(=O)N(C)C[C@@H]1Oc2cc(C#CCC(C)C)ccc2S(=O)(=O)N([C@H](C)CO)C[C@@H]1C	ADAM17 inh 11.4, ADAM10 inh 26.1 | ADAM10 confirm inactive | ADAM17 ctr inactive | ADAM10 counter 46.3 | ADAM17 confirm 26.5
O=C(CSc1ccc(Cl)cc1Cl)N1CCC(c2nc3ccccc3s2)CC1	ADAM17 inh 11.6, ADAM10 inh 21.4 | ADAM10 confirm inactive | ADAM17 ctr inactive | ADAM10 counter inactive | ADAM17 confirm 13.4
COc1cc([N+](=O)[O-])cc(/C=N/NC(=O)C(C)Nc2ccccc2C)c1O (configuration not stated)	ADAM17 inh 10.0, ADAM10 inh 25.9 | ADAM10 confirm inactive | ADAM17 ctr inactive | ADAM10 counter 23.5 | ADAM17 confirm 11.6
Cc1ccc(NC(=O)c2cccc(OCc3c(C)noc3C)c2)cc1S(=O)(=O)Nc1ccccc1Cl	ADAM17 inh 10, ADAM10 inh 22 | ADAM10 confirm inactive | ADAM17 ctr inactive | ADAM10 counter 34 | ADAM17 confirm 16
COc1ccc2ccccc2c1CN1CCN(c2ncc(Cc3ccccc3)cn2)CC1	none (no result: FAS TE block, SENP1 inh)
COC(=O)[C@]12C[C@H](CC(=O)N3CCOCC3)C(=O)N(Cc3ccc(Cl)cc3Cl)C1=C[C@H](C(C)(C)C)O[C@@H]2C	none (no result: FAS TE block, SENP1 inh)
COc1nccnc1NS(=O)(=O)c1ccc(NC(=S)NC(=O)/C=C/c2ccc(F)cc2)cc1	ADAM17 inh 10.4, ADAM10 inh 23.9 | ADAM10 confirm inactive | ADAM17 ctr inactive | ADAM10 counter inactive | ADAM17 confirm inactive
Cc1ccc(S(=O)(=O)c2cccc(S(=O)(=O)N3CCCC3)c2)cc1S(=O)(=O)N1CCCC1	ADAM17 inh 17.1, ADAM10 inh 29.4 | ADAM10 confirm inactive | ADAM17 ctr inactive | ADAM10 counter inactive | ADAM17 confirm inactive
C[C@H](NC(=O)c1nc[nH]c1C(=O)N[C@@H](CCCCNC(=O)OC(C)(C)C)C(=O)OC(C)(C)C)c1ccccc1	ADAM17 inh 12, ADAM10 inh 21 | ADAM10 confirm inactive | ADAM17 ctr inactive | ADAM10 counter 29 | ADAM17 confirm 18
CCN1CCCCC(NC(C)=O)C1=O (configuration not stated)	none (no result: FAS TE block, SENP1 inh)
O=C(CSc1ccc(Br)c2cccc(Cl)c12)Nc1ccc(S(=O)(=O)Nc2nccs2)cc1	ADAM17 inh 15.8, ADAM10 inh 31.8 | ADAM10 confirm inactive | ADAM17 ctr inactive | ADAM10 counter 22.7 | ADAM17 confirm 13.8
COC(=O)[C@]12C[C@H](CC(=O)N3CCC(c4ccccc4)CC3)C(=O)N(Cc3cccc4ccccc34)C1=C[C@H](COCc1ccccc1)O[C@@H]2C	none (no result: FAS TE block, SENP1 inh)
COC(=O)[C@]12C[C@H](CC(=O)N3CCN(C(=O)C4CC4)CC3)C(=O)N(CCc3ccc(OC)c(OC)c3)C1=C[C@H](C1CCCC1)O[C@@H]2C	none (no result: FAS TE block, SENP1 inh)
O=C1c2[nH]nc(-c3ccccc3)c2C(c2cccc(C(F)(F)F)c2)N1c1ccccc1 (configuration not stated)	none (no result: FAS TE block, SENP1 inh)
O=C(NCCNC(=O)c1cc(OCC(F)(F)F)ccc1OCC(F)(F)F)Nc1cccc(C(F)(F)F)c1	ADAM17 inh 12.2, ADAM10 inh 37.1 | ADAM10 confirm inactive | ADAM17 ctr inactive | ADAM10 counter 24.4 | ADAM17 confirm 14.2
COc1ccc(-n2c(COc3ccccc3)nnc2SCC(=O)Nc2ccccc2-c2ccccc2)cc1	ADAM17 inh 11, ADAM10 inh 20 (no result: FAS TE block, SENP1 inh) | ADAM10 confirm inactive | ADAM17 ctr inactive | ADAM10 counter 24 | ADAM17 confirm 13
Cc1cc(Cl)ccc1NC(=S)NCCc1ccc(Cl)cc1	ADAM17 inh 9.8, ADAM10 inh 25.4 | ADAM10 confirm inactive | ADAM17 ctr inactive | ADAM10 counter inactive | ADAM17 confirm inactive
O=C(Nc1ccc(OC(F)F)cc1)Nc1cccc(C(F)(F)F)c1	ADAM17 inh 10.2, ADAM10 inh 24.6 | ADAM10 confirm inactive | ADAM17 ctr inactive | ADAM10 counter 31.1 | ADAM17 confirm 16.2
COC[C@H]1CCCN1c1ccc2c(c1)O[C@H]1CCN(C1)S2(=O)=O	none (no result: FAS TE block, SENP1 inh)
COc1ccc(OC)c(S(=O)(=O)n2c(CN3CCOCC3)nc3ccccc32)c1	none (no result: FAS TE block, SENP1 inh)
O=C(COC(=O)c1ccc(Cl)c(S(=O)(=O)N2CCCCCC2)c1)Nc1ccccc1	ADAM17 inh 10.1, ADAM10 inh 20.0 | ADAM10 confirm inactive | ADAM17 ctr inactive | ADAM10 counter 48.7 | ADAM17 confirm 27.0
C=CCC[C@H](Cc1ccc(F)cc1)C(=O)OC[C@H](Cc1c[nH]c2ccccc12)NC(=O)[C@H](CC=C)CC(=O)NCCO	ADAM17 inh 9.4, ADAM10 inh 24 | ADAM10 confirm inactive | ADAM17 ctr inactive | ADAM10 counter 43 | ADAM17 confirm 22
CC(=O)c1cc(-c2ccccc2)n(CC(=O)NCc2ccccc2Cl)c1C	none (no result: FAS TE block, SENP1 inh)
CCOC(=O)C(Cc1nc(OCc2ccccc2)cc(OCc2ccccc2)n1)=NO	ADAM17 inh 8.8, ADAM10 inh 28 | ADAM10 confirm inactive | ADAM17 ctr inactive | ADAM10 counter 24 | ADAM17 confirm 12
CCc1ccc2c(CN3CCN(S(=O)(=O)c4ccccc4F)CC3)cc(=O)oc2c1	none
CCOc1cc(/C=N/NC(=O)CNc2cccc(C)c2)ccc1OC(=O)c1ccccc1	ADAM17 inh 11.7, ADAM10 inh 25.0 | ADAM10 confirm inactive | ADAM17 ctr inactive | ADAM10 counter 33.1 | ADAM17 confirm 16.0
CCCCCCn1c(=O)n2n(c1=O)[C@@H]1CN(S(=O)(=O)c3ccc(C)cc3)C[C@]1(O)[C@@H](OC(=O)NCc1ccccc1)C2	ADAM17 inh 9.9, ADAM10 inh 22 | ADAM10 confirm inactive | ADAM17 ctr inactive | ADAM10 counter 33 | ADAM17 confirm 16
COc1ccccc1C(=O)N/C(=C/c1cccc([N+](=O)[O-])c1)C(=O)Nc1cccc(C(=O)O)c1	none
